# Measurements gathered from unrelated publications.
# Compare with care: the assays were run in different laboratories.
# Target: cGMP-dependent protein kinase 2 (PRKG2, Homo sapiens, UniProt Q13237)
# Sequence (Q13237 1-762, as in one of the studies): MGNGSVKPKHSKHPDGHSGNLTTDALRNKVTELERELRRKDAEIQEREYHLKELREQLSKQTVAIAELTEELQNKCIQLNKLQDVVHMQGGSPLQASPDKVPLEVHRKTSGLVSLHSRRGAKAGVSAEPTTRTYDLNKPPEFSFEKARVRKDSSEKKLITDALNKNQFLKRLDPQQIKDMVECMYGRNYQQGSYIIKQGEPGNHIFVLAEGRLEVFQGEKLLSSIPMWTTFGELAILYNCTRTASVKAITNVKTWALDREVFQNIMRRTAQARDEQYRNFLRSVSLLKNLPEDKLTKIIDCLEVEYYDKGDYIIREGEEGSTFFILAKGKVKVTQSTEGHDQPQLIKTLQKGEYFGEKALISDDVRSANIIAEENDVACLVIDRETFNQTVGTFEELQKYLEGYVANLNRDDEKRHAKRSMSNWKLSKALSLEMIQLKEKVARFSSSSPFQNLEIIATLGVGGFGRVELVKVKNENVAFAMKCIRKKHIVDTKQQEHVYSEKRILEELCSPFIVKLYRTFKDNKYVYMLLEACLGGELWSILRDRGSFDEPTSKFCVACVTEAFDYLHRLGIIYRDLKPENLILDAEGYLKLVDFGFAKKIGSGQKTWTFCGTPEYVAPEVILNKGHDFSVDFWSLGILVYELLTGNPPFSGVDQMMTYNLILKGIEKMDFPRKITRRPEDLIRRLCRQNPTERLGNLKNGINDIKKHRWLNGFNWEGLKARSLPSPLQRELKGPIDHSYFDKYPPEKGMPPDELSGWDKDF
SMILES,test,conditions,measurement,value
Cn1cc(-c2cccc(N3CCc4c(sc5c4CC(C)(C)C5)C3=O)c2CO)cc(Nc2ccncn2)c1=O,"enzyme activity, inhibitor",1 µM,inhibition,2%
COc1ncccc1-c1cnn2ccc(N3CCN(C(=O)OC(C)C)CC3)nc12,"binding, competition with immobilised ligand",1 µM,remaining binding,88%
CC(C)(C)c1cc(C=C(C#N)C#N)cc(Br)c1O,"enzyme activity, inhibitor",0.5 µM,remaining activity,87.6%
Cn1cncc1[C@](O)(COc1ccc(C#N)cc1-c1ccc(OC(F)(F)F)cc1)c1ccc(C#N)cc1,"cell-free assay, competition with immobilised ligand",1 µM,remaining binding,100%
Nc1ncc(-c2nc(N3CCOCC3)nc(N3CCOCC3)n2)c(C(F)F)n1,"binding, competition with immobilised ligand",10 µM,remaining binding,90%
O=c1[nH]c2ccccc2n1C1CCN(Cc2ccc(-c3[nH]c4cc5ncnc5cc4nc3-c3ccccc3)cc2)CC1,cell-free assay,0.5 µM,remaining signal,96.8%
N#CC1(c2ccccn2)CCN(Cc2cc(C(=O)O)c(=O)n3ccccc23)CC1,"cell-free assay, competition with immobilised ligand",1 µM,remaining binding,95%
Cn1cc(-c2cc(F)cc(N3CCn4c(cc5c4CCCC5)C3=O)c2CO)cc(Nc2ccc(N3CCN(C4COC4)CC3)cn2)c1=O,"enzyme activity, inhibitor",0.1 µM,inhibition,11%
Cc1nn(C)cc1-c1nc2c(N3CCN(Cc4ccc(Cl)cc4)CC3)c(Cl)cnc2[nH]1,"binding, competition with immobilised ligand",1 µM,remaining binding,92%
